This is an account of results in ChEMBL document CHEMBL1146639, “Synthesis and evaluation of nonpeptide substituted spirobenzazepines as potent vasopressin antagonists” (Bioorg Med Chem Lett, 2004).

Data set [1] concerns the target T1, Vasopressin V1a receptor (Homo sapiens, UniProt P37288). The experiment in a line: Binding affinity measured by inhibition of 3[H] AVP binding to cloned human vasopressin V1a receptor (Compound 7o). The method in brief: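 Displacement of [3H]AVP from cloned human V1a receptor; IC50 from inhibition of radioligand binding.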
Data set [2] has as its target T2, Vasopressin V2 receptor (Homo sapiens, UniProt P30518). The experiment in a line: Binding affinity measured by inhibition of 3[H] AVP binding to cloned human vasopressin V2 receptor. The method in brief: (§1)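 Radioligand binding: inhibition of [3H]AVP binding to cloned human V1a or V2 receptors; IC50 in nM.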
In data set [3] the target is T2, Vasopressin V2 receptor. Put plainly: Evaluated for accumulation of cAMP in transfected HEK293 cells expressing human vasopressin V2 receptor. The format is functional, cell-based. In outline: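 Functional V2 assay: cAMP accumulation measured in transfected HEK-293 cells expressing human V2 receptor; IC50 in nM.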
Data set [4] has as its target T1, Vasopressin V1a receptor. Put plainly: Binding affinity measured by inhibition of 3[H] AVP binding to cloned human vasopressin V1a receptor. In outline: as §1
Data set [5] has as its target T1, Vasopressin V1a receptor. The experiment in a line: Evaluated for intracellular calcium mobilization in HEK293 cells transfected to express human vasopressin V1a receptor. In kind it is functional, cell-based. The method in brief: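 Functional V1a assay: intracellular calcium mobilization measured in HEK-293 cells transfected to express human V1a receptor; IC50 in nM.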
A general note: Calcium flux is commonly read through the fluorescence of an indicator in the cells.

In data set [6] the target is T1, Vasopressin V1a receptor. Put plainly: Evaluated for intracellular calcium mobilization in HEK- 293 cells transfected to express human vasopressin V1a receptor (Compound 7o). In kind it is functional, cell-based, HEK293. In outline: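 Antagonism measured as inhibition of intracellular calcium mobilization in HEK-293 cells transfected with human V1a receptor; IC50 reported.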

Data set [7] can be described thus: Half-life determined by human liver microsome stability assay at a concentration of 5 uM. The format is ADME. The settings on record: liver microsomes. In general terms: Liver microsomes are vesicles of endoplasmic reticulum, rich in cytochrome P450 enzymes.
Data set [8] deals with T3, Vasopressin V1a receptor (Rattus norvegicus, UniProt P30560). The experiment in a line: Evaluated for binding affinity towards vasopressin V1a receptor in rat. The method in brief: (§2)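 Binding IC50 measured in cells transfected with rat V1a or rat V2 receptors.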
Data set [9] in a line: Area under the curve was evaluated at an oral dose of 30 mg/kg. More on the design: dose 30 mg/kg, route oral. In kind it is ADME, organism-based. The settings on record: rat, in vivo.
The nature of data set [10]: Bioavailability was evaluated in rats at an oral dose of 30 mg/kg. In kind it is ADME, organism-based. The settings on record: rat, in vivo. The method in brief:
(§3)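 Rats given a single oral dose of 30 mg/kg. Cmax, Tmax, terminal half-life and absolute oral bioavailability determined.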

A short description of data set [11]: Half-life was evaluated in rats at an oral dose of 30 mg/kg. The format is ADME, organism-based. On the set-up: dose 30 mg/kg, route oral. The settings on record: rat, in vivo. The method in brief:
as §3

Data set [12] is described as follows: Area under the curve was evaluated at an intravenous dose of 3 mg/kg. The format is ADME, organism-based. On the set-up: dose 3 mg/kg, route intravenous. The settings on record: rat, in vivo.
Data set [13] can be described thus: Time to reach maximum plasma concentration was evaluated at an oral dose of 30 mg/kg. The settings on record: rat. On the set-up: dose 30 mg/kg, route oral. In kind it is ADME, organism-based. In outline: as §3
The nature of data set [14]: Half-life was evaluated in rats at an intravenous dose of 3 mg/kg. The format is ADME, organism-based. On the set-up: dose 3 mg/kg, route intravenous. The settings on record: rat, in vivo.
Data set [15] is described as follows: Maximum plasma concentration was evaluated in rats at an intravenous dose of 3 mg/kg. As to conditions: rat. The format is ADME, organism-based. More on the design: dose 3 mg/kg, route intravenous.
Data set [16] is described as follows: Solubility measured at pH 2. The format is physicochemical. The settings on record: buffer.
Data set [17] can be described thus: Maximum plasma concentration was evaluated in rats at an oral dose of 30 mg/kg. The format is ADME, organism-based. On the set-up: dose 30 mg/kg, route oral. As to conditions: rat. In outline: as §3
Data set [18] can be described thus: Apparent volume of distribution when 3 mg/Kg dose was administered intravenously. In kind it is ADME, organism-based. As to conditions: rat, in vivo, iv, read-out: Volume distribution. The method in brief:
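Rats given a single intravenous dose of 3 mg/kg. Apparent volume of distribution reported in […].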

A short description of data set [19]: Solubility measured at pH 7.4. The format is physicochemical. As to conditions: buffer.
Data set [20] in a line: Partition coefficient (logP). The format is physicochemical. As to conditions: octanol/water.
Data set [21] addresses Vasopressin V2 receptor (Rattus norvegicus, UniProt Q00788). Put plainly: Evaluated for binding affinity towards vasopressin V2 receptor in rat. In outline:
as §2

Data set [22] addresses T3, Vasopressin V1a receptor. The experiment in a line: Evaluated for binding affinity towards vasopressin receptor V1a in rat. In outline: as §2

Values after ≈ are worked out from the molar mass of the structure shown.

The IC50 is the concentration that inhibits the measured activity by half. As usually defined, the half-life is how long it takes for the measured level to halve. A low value points to rapid decline. Usually AUC stands for the area under the concentration-time curve, a measure of exposure. A high value points to more exposure. Usually bioavailability stands for the share of a dose that reaches the circulation, judged against a reference dose that is usually intravenous. Read a low bioavailability as poor availability. A word on the Tmax: it is the time at which the peak concentration occurs. Usually Cmax stands for the maximum level reached in the sampled fluid or tissue. What is called solubility is how much of the substance goes into solution per volume. A lower solubility goes with a poorly soluble substance. As a reminder, the logP is the decadic logarithm of the partition coefficient of the neutral form, usually between octanol and water. Low readings indicate lower lipophilicity, high ones higher lipophilicity.

T2 sequence (P30518 whole entry): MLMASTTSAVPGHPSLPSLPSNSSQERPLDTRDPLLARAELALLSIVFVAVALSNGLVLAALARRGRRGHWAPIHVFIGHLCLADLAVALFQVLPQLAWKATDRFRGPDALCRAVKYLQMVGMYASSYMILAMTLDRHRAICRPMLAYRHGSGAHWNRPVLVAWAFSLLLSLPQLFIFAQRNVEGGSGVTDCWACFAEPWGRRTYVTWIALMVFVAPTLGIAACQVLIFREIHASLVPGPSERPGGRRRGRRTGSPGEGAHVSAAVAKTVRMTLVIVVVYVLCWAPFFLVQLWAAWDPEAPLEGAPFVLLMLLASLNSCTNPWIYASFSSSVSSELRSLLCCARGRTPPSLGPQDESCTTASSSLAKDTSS
T1 sequence (P37288 whole entry): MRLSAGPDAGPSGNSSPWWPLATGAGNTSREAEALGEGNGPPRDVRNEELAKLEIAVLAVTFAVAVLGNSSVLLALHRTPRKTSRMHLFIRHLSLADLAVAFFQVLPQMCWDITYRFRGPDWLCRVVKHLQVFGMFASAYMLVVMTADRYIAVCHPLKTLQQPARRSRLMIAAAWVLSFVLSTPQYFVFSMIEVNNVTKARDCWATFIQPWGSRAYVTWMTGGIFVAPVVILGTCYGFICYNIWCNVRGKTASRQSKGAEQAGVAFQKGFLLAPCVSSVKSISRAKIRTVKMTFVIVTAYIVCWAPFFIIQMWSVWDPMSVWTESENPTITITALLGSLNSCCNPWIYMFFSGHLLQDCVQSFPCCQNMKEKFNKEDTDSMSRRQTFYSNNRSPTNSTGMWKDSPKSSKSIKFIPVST
T3 sequence (P30560 whole entry): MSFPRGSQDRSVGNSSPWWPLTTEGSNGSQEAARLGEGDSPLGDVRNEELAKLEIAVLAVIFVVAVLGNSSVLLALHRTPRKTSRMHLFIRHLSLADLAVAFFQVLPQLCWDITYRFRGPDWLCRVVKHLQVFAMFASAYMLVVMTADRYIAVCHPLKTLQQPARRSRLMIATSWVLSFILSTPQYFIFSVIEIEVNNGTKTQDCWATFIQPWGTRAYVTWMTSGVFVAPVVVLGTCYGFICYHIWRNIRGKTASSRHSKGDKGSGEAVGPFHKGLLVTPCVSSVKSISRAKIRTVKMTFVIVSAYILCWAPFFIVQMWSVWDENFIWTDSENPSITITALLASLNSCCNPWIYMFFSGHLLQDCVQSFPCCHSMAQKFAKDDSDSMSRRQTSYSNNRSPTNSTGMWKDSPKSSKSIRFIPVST
Chain of Vasopressin V2 receptor (Rattus norvegicus, UniProt Q00788) (Q00788 whole entry): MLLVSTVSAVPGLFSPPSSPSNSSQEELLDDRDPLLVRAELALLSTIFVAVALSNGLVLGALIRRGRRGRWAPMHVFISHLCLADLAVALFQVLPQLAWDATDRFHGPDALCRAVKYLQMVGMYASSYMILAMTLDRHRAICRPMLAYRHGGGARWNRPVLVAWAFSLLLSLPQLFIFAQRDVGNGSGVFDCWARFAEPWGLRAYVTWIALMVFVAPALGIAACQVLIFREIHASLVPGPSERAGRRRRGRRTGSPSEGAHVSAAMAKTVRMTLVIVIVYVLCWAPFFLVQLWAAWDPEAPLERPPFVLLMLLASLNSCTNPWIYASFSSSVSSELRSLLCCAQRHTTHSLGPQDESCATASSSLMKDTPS

For the molecule `Cc1ccc(F)cc1C(=O)Nc1ccc(C(=O)N2CCC3(C=C(C(=O)NCCN4CCCCC4)CC3)Cc3ccccc32)cc1` (stereo not drawn), the IC50 on Vasopressin V1a receptor [1] was 0.016 µM; on Vasopressin V2 receptor [2], 0.039 µM; against Vasopressin V2 receptor [3], 0.048 µM; at Vasopressin V1a receptor [4], 0.01 µM; on Vasopressin V1a receptor [5] it was 0.048 µM; on Vasopressin V1a receptor [6], 0.071 µM.
Take `CN(C)CCNC(=O)C1=CC2(CC1)CCN(C(=O)c1ccc(NC(=O)c3ccccc3F)cc1)c1ccccc1C2` (stereo not drawn): the IC50 on Vasopressin V2 receptor [2] and at Vasopressin V2 receptor [3] was > 1 µM in each case.
Take `Cc1ccc(F)cc1C(=O)Nc1ccc(C(=O)N2CCC3(C=C(C(=O)NCCN4CCCC4)CC3)Cc3ccccc32)cc1` (stereo not drawn): the IC50 worked out at 0.039 µM on Vasopressin V2 receptor [2], 0.048 µM at Vasopressin V2 receptor [3], 0.019 µM at Vasopressin V1a receptor [4] and 0.029 µM at Vasopressin V1a receptor [5].
For `O=C(NCCN1CCCC1)C1=CC2(CC1)CCN(C(=O)c1ccc(NC(=O)c3ccccc3F)cc1)c1ccccc1C2` (stereo not drawn) the same measures were > 1 µM, > 1 µM, 0.008 µM and 0.155 µM.
As for `O=C(NCCO)C1=CC2(CC1)CCN(C(=O)c1ccc(NC(=O)c3ccccc3F)cc1)c1ccccc1C2` (stereo not drawn), the IC50 at Vasopressin V2 receptor [2] and against Vasopressin V2 receptor [3] was > 1 µM throughout.
Regarding `CN(C)CCNC(=O)C1=C[C@]2(CC1)CCN(C(=O)c1ccc(NC(=O)c3ccccc3-c3ccccc3)cc1)c1ccccc1C2`, the half-life at 5 µM in data set [7] was found to be 1.08 h. Also, the IC50 on Vasopressin V1a receptor [8] turned out to be 0.033 µM; on Vasopressin V2 receptor [2] it was 0.008 µM; on Vasopressin V2 receptor [3], 0.036 µM; on Vasopressin V1a receptor [4], 0.002 µM; on Vasopressin V1a receptor [5], 0.045 µM. The AUC in data set [9] turned out to be 4.57 µM·h; in [12] it was 2.06 µM·h. In [10], this molecule registered a bioavailability of 22%. Besides, the results for the half-life in data set [11] and in data set [14] were 6.47 h and 1.68 h, respectively. Also, the Tmax in [13] turned out to be 4 h. Further, the results for the Cmax in data set [15] and in data set [17] were 2660 nM and 790 nM, respectively. For the same molecule, the solubility in [16] is 160 µg/mL (≈ 261 µM); in data set [19], 40 µg/mL (≈ 65.3 µM). The Vd in [18] came out at 6.84 L/kg. In addition, the logP in data set [20] turned out to be 3.63.
`O=C(NCCN1CCOCC1)C1=CC2(CC1)CCN(C(=O)c1ccc(NC(=O)c3ccccc3F)cc1)c1ccccc1C2` (stereo not drawn): the values for the IC50 on Vasopressin V2 receptor [2] and at Vasopressin V1a receptor [4] were > 1 µM and 0.004 µM, respectively.
With `CN(C)CCNC(=O)C1=CC2(CC1)CCN(C(=O)c1ccc(NC(=O)c3ccccc3-c3ccccc3)cc1)c1ccccc1C2` (stereo not drawn), half-maximal inhibition against Vasopressin V2 receptor [3] (IC50) required 0.1 µM.
Take `Cc1ccc(F)cc1C(=O)Nc1ccc(C(=O)N2CCC3(C=C(C(=O)NCCCN(C)C)CC3)Cc3ccccc32)cc1` (stereo not drawn): the IC50 is 0.031 µM at Vasopressin V2 receptor [3] and 0.004 µM on Vasopressin V1a receptor [5].
For the molecule `COC(=O)CNC(=O)C1=CC2(CC1)CCN(C(=O)c1ccc(NC(=O)c3cc(F)ccc3C)cc1)c1ccccc1C2` (stereo not drawn), the IC50 turned out to be 0.01 µM at Vasopressin V2 receptor [2], 0.44 µM against Vasopressin V2 receptor [3], 0.007 µM on Vasopressin V1a receptor [4] and 0.135 µM on Vasopressin V1a receptor [5].
For `CN(C)CCCNC(=O)C1=CC2(CC1)CCN(C(=O)c1ccc(NC(=O)c3ccccc3-c3ccccc3)cc1)c1ccccc1C2` (stereo not drawn) the same measures were 0.016 µM, 0.02 µM, 0.005 µM and 0.029 µM.
With `Cc1ccc(F)cc1C(=O)Nc1ccc(C(=O)N2CCC3(C=C(C(=O)NCCN(C)C)CC3)Cc3ccccc32)cc1` (stereo not drawn), the IC50 on Vasopressin V2 receptor [2] was 0.02 µM; against Vasopressin V2 receptor [3], 0.105 µM; on Vasopressin V1a receptor [5], 0.065 µM.
For the molecule `O=C(O)CNC(=O)C1=CC2(CC1)CCN(C(=O)c1ccc(NC(=O)c3ccccc3-c3ccccc3)cc1)c1ccccc1C2` (stereo not drawn), the IC50 at Vasopressin V2 receptor [2] was found to be 0.018 µM; on Vasopressin V2 receptor [3] it was 0.35 µM; on Vasopressin V1a receptor [4] it was 0.024 µM; on Vasopressin V1a receptor [5], 0.078 µM.
Molecule `O=C(NCCO)C1=CC2(CC1)CCN(C(=O)c1ccc(NC(=O)c3ccccc3-c3ccccc3)cc1)c1ccccc1C2` (stereo not drawn) returned a half-inhibitory concentration (IC50) at Vasopressin V2 receptor [3] of 0.17 µM.
Regarding `O=C(NCCN1CCCCC1)C1=CC2(CC1)CCN(C(=O)c1ccc(NC(=O)c3ccccc3F)cc1)c1ccccc1C2` (stereo not drawn), the IC50 at Vasopressin V2 receptor [2] and against Vasopressin V2 receptor [3] was > 1 µM in each case.
The molecule `CN(C)CCNC(=O)C1=C[C@@]2(CC1)CCN(C(=O)c1ccc(NC(=O)c3ccccc3F)cc1)c1ccccc1C2` (single isomer, unassigned) registered a half-life at 5 µM in data set [7] of 0.717 h. Further, the values for the AUC in data set [9] and in [12] were 7.04 µM·h and 1.68 µM·h, respectively. Moreover, the 50% inhibitory concentration (IC50) was determined as 0.341 µM at Vasopressin V2 receptor [2]; 0.444 µM at Vasopressin V2 receptor [21]; 0.646 µM against Vasopressin V2 receptor [3]; 0.004 µM at Vasopressin V1a receptor [4]; 0.433 µM on Vasopressin V1a receptor [22]; 0.078 µM on Vasopressin V1a receptor [5]. The bioavailability in data set [10] came out at 42%. Further, the half-life was 4.15 h in data set [11] and 4.35 h in data set [14]. Also, the Tmax in data set [13] is 4.67 h. The Cmax was 1800 nM in data set [15] and 1100 nM in data set [17]. Moreover, the solubility in [16] worked out at 320 µg/mL (≈ 577 µM); in [19] it was 70 µg/mL (≈ 126 µM). Moreover, in data set [18], the Vd is 6.67 L/kg. In data set [20], this molecule gave a logP of 2.45.
